In ChEMBL document CHEMBL5096187, “Efficient Synthesis and Bioevaluation of Novel Dual Tubulin/Histone Deacetylase 3 Inhibitors as Potential Anticancer Agents” (J Med Chem, 2021):
Activity calls are given as the source filed them. The calls are words filed in the database; no cut-off is given here.

Tests used:
B16-F10 [1] = test: Induction of apoptosis in mouse B16-F10 cells assessed as late apoptotic cells at 100 nM incubated for 48 hrs by Annexin V-FITC/PI analysis (reference value: 0.00 %); assay type: functional
[2] = Toxicity in C57BL/6 mouse allografted with mouse B16-F10 cells assessed as morphological abnormalities in kidney at 5 mg/kg, ip administered for 14 days in presence of Entinostat by H and E staining based analysis; assay type: organism-based; settings: in vivo, 336 h, time 14 day
Outline: (§1)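 C57BL/6 mice with subcutaneous B16-F10 allografts, n = 8 per group, given i.p. injections once daily for 14 days. Single agents at 10 mg/kg; combination at 5 + 5 mg/kg. Vehicle: ethanol/polyoxyethylene castor oil/saline 1.25:1.25:7.5. Liver and kidney fixed in 4% paraformaldehyde, paraffin-embedded, H&E stained and examined by microscopy.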

Jurkat = test: Antiproliferative activity against human Jurkat cells assessed as inhibition of cell viability measured for 48 hrs by microplate reader based CCK-8 assay; assay type: functional
B16-F10 [3] = test: Induction of apoptosis in mouse B16-F10 cells assessed as early apoptotic cells at 100 nM incubated for 48 hrs by Annexin V-FITC/PI analysis (reference value: 1.68 %); assay type: functional
Tubulin = Tubulin (Sus scrofa, UniProt P02554+P02550); test: Inhibition of pig brain tubulin polymerization by spectrometric method
Outline: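 Phosphocellulose-purified pig brain tubulin mixed with graded compound concentrations in PEM buffer (100 mM PIPES, 1 mM MgCl2, 1 mM EGTA) plus 1 mM GTP and 5% glycerol. Absorbance at 340 nm and 37 °C; plateau absorbance used to calculate IC50.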

B16-F10 [4] = test: Induction of apoptosis in mouse B16-F10 cells assessed as viable cells at 100 nM incubated for 48 hrs by Annexin V-FITC/PI analysis (reference value: 98.3 %); assay type: functional; settings: read-out: Activity
B16-F10 [5] = test: Inhibition of cell migration in mouse B16-F10 cells assessed as reduction in wound area ratio measured at 100 nM incubated for 24 hrs by wound healing assay; assay type: functional; design: scale not given: the % may be the effect or the level left
Outline: (§2)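 Confluent B16-F10 monolayers, seeded overnight, were scratched with a pipette tip and washed to remove debris. Cells were then treated, and phase-contrast images were taken at 0 and 24 h. Migration distance or wound area measured manually against DMSO control; n = 3.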

A549 = test: Antiproliferative activity against human A549 cells assessed as inhibition of cell viability measured for 48 hrs by microplate reader based CCK-8 assay; assay type: functional; settings: A549, 48 h
[6] = In vivo inhibition of HDAC in tumor of mouse B16-F10 cells xenografted in C57BL/6 mouse assessed as increase in acetylated histone-H3 expression in presence of Entinostat by […] immunohistochemistry method; assay type: functional; design: scale not given: the % may be the effect or the level left
Outline: (§3)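 Tumors from the 14-day i.p. B16-F10 study were formalin-fixed and paraffin-embedded. Sections were deparaffinized, treated with 3% H2O2, and antigen-retrieved at pH 9 and 80 °C overnight. Blocked with milk, incubated with anti-Ac-H3 at 4 °C overnight, then IgG secondary and hematoxylin counterstain. Ac-H3-positive ratio quantified from images.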

[7] = Cardiotoxicity in C57BL/6 mouse ssessed as shortening of QTc level by ECG analysis; assay type: toxicity
Outline: (§4)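 Mice aged 6–8 weeks dosed by intragastric gavage once daily for 14 days; ECG and heart rate recorded on a PowerLab system.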

B16-F10 [8] = test: Antiproliferative activity against mouse B16-F10 cells assessed as inhibition of cell viability measured for 48 hrs by microplate reader based MTT assay; assay type: functional; settings: B16-F10, 48 h
Outline: (§5)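 Cells grown in RPMI-1640 with 10% FBS and seeded at 5000 cells/well. After overnight attachment, compound was added in medium with 0.1% DMSO for 48 h at 37 °C. Read-out was MTT for HCT-116, B16-F10 and A549, and CCK-8 for Jurkat (0.5 mg/mL, 4 h), with absorbance at 570 nm. IC50 from nonlinear regression; at least three independent experiments.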

B16-F10 [9] = test: Induction of apoptosis in mouse B16-F10 cells assessed as necrotic cells at 100 nM incubated for 48 hrs by Annexin V-FITC/PI analysis (reference value: 0.012 %); assay type: functional
[10] = Antiproliferative activity against human YCC3/7 cells assessed as inhibition of cell viability; assay type: functional, cell-based
[11] = Antiproliferative activity against human YCC-11 cells assessed as inhibition of cell viability; assay type: functional, cell-based
[12] = Cardiotoxicity in C57BL/6 mouse ssessed as shortening of QTc level in presence of Entinostat by ECG analysis; assay type: toxicity; outline: as §4
B16-F10 [13] = test: Antiproliferative activity against mouse B16-F10 cells assessed as inhibition of cell viability measured for 48 hrs in presence of Entinostat by microplate reader based MTT assay; assay type: functional; settings: B16-F10, 48 h; outline: as §5
HCT-116 = test: Antiproliferative activity against human HCT-116 cells assessed as inhibition of cell viability measured for 48 hrs by microplate reader based MTT assay; assay type: functional; settings: HCT-116, 48 h; outline: as §5
[14] = Toxicity in C57BL/6 mouse allografted with mouse B16-F10 cells assessed as morphological abnormalities in kidney at 10 mg/kg, ip administered for 14 days by H and E staining based analysis; assay type: organism-based; settings: in vivo, 336 h, time 14 day; outline: as §1
B16-F10 [15] = test: Antitumor activity against mouse B16-F10 cells allografted in C57BL/6 mouse assessed as tumor growth inhibition at 10 mg/kg, ip administered for 14 days; assay type: functional; settings: B16-F10, 336 h, time 14 day, read-out: TGI
Outline: (§6)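 C57BL/6 mice were inoculated subcutaneously with 3×10⁵ B16-F10 cells in PBS and randomized (n = 8). Drugs in ethanol/polyoxyethylene castor oil/saline (1.25:1.25:7.5) or vehicle alone were given i.p. once daily for 14 days. Mice were sacrificed at day 14 and tumors weighed; TGI(%) = [1 − Wt/Wv] × 100 using mean tumor weights.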

B16-F10 [16] = test: Inhibition of cell migration in mouse B16-F10 cells assessed as reduction in wound area measured at 100 nM incubated for 24 hrs by wound healing assay; assay type: functional; design: scale not given: the % may be the effect or the level left; outline: as §2
B16-F10 [17] = test: Induction of cell cycle arrest in mouse B16-F10 cells assessed as accumulation of cells in G2/M phase at 100 nM measured after 48 hrs by PI/RNaseA staining based flow cytometry analysis (Rvb= 5.76%); assay type: functional
[18] = Toxicity in C57BL/6 mouse allografted with mouse B16-F10 cells assessed as body weight loss at 10 mg/kg, ip administered for 14 days; settings: in vivo, 336 h
B16-F10 [19] = test: Antitumor activity against mouse B16-F10 cells allografted in C57BL/6 mouse assessed as tumor growth inhibition at 10 mg/kg, ip administered for 14 days in presence of Entinostat; assay type: functional; settings: B16-F10, 336 h, time 14 day, read-out: TGI; outline: as §6
B16-F10 [20] = test: Antitumor activity against mouse B16-F10 cells allografted in C57BL/6 mouse assessed as reduction in tumor weight at 10 mg/kg, ip administered for 14 days in presence of Entinostat; assay type: functional, organism-based; settings: time 14.0 day; outline: as §6
Tubulin (Sus scrofa) = Tubulin (Sus scrofa) (UniProt P02554+P02550); test: Inhibition of pig brain tubulin polymerization at 10 uM measured after 20 mins by spectrometric method relative to control
Tubulin (Sus scrofa), sequence (P02550 whole entry, looked up): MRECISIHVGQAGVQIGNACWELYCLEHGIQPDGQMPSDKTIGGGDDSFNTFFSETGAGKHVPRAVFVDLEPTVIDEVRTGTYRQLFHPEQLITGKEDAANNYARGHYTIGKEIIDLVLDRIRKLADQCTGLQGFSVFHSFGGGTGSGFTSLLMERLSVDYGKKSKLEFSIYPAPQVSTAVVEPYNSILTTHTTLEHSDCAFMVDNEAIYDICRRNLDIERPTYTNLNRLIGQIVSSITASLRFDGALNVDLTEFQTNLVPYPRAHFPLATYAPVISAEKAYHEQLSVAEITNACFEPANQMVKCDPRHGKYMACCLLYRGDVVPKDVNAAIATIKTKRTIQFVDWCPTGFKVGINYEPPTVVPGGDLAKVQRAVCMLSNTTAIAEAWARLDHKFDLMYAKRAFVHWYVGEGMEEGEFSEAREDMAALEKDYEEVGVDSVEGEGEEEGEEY
Tubulin (Sus scrofa), sequence (P02554 whole entry, looked up): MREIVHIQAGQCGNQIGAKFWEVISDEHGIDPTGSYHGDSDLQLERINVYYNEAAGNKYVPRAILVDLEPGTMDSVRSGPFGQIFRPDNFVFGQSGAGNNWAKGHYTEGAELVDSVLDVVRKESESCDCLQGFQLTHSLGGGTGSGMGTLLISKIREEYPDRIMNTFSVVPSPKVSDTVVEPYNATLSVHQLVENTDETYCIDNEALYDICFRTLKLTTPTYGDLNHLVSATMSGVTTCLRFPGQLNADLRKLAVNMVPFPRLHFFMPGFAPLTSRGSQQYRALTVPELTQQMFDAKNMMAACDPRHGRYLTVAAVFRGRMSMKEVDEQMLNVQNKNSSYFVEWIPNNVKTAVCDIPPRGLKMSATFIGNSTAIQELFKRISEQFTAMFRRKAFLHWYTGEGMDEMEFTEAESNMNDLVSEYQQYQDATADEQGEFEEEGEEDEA
Outline: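 Pig brain tubulin was purified by three assembly/disassembly cycles and then phosphocellulose chromatography. Compound at 10 μM in PEM buffer with 1 mM GTP and 5% glycerol at 37 °C. Polymerization followed at 340 nm; inhibition taken at 20 min versus vehicle control.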

[21] = In vivo inhibition of HDAC in tumor of mouse B16-F10 cells xenografted in C57BL/6 mouse assessed as increase in acetylated histone-H3 expression by […] immunohistochemistry method; assay type: functional; design: scale not given: the % may be the effect or the level left; outline: as §3
[22] = In vivo inhibition of HDAC in tumor of mouse B16-F10 cells xenografted in C57BL/6 mouse assessed as increase in acetylated histone-H3 expression in presence of (2-phenylthiazol-4-yl)(3,4,5-trimethoxyphenyl)methanone by […] immunohistochemistry method; assay type: functional; design: scale not given: the % may be the effect or the level left; outline: as §3
[23] = Cardiotoxicity in C57BL/6 mouse ssessed as shortening of QTc level in presence of (2-phenylthiazol-4-yl)(3,4,5-trimethoxyphenyl)methanone by ECG analysis; assay type: toxicity; outline: as §4
[24] = Toxicity in C57BL/6 mouse allografted with mouse B16-F10 cells assessed as morphological abnormalities in kidney at 5 mg/kg, ip administered for 14 days in presence of (2-phenylthiazol-4-yl)(3,4,5-trimethoxyphenyl)methanone by H and E staining based analysis; assay type: organism-based; settings: in vivo, 336 h, time 14 day; outline: as §1
B16-F10 [25] = test: Upregulation of AC-H3 in mouse B16-F10 cells incubated for 12 hrs by Western blot analysis; assay type: functional, cell-based; settings: dose 20-200 nM, DDE = dose-dependent effect
Outline: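 B16-F10 cells (5 × 10⁵/well) treated 12 h with DMSO or compound, lysed in RIPA buffer. 30 μg protein separated by SDS-PAGE and blotted onto PVDF. Blocked 5% BSA 2 h, primary antibody overnight at 4 °C, secondary 1.5 h. Ac-H3 probed, with histone H3 and GAPDH as loading controls; band density quantified; three independent experiments.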

B16-F10 [26] = test: Antitumor activity against mouse B16-F10 cells allografted in C57BL/6 mouse assessed as reduction in tumor weight at 10 mg/kg, ip administered for 14 days in presence of (2-phenylthiazol-4-yl)(3,4,5-trimethoxyphenyl)methanone; assay type: functional, organism-based; settings: time 14.0 day; outline: as §6
B16-F10 [27] = test: Antitumor activity against mouse B16-F10 cells allografted in C57BL/6 mouse assessed as tumor growth inhibition at 10 mg/kg, ip administered for 14 days in presence of (2-phenylthiazol-4-yl)(3,4,5-trimethoxyphenyl)methanone; assay type: functional; settings: B16-F10, 336 h, time 14 day, read-out: TGI; outline: as §6
B16-F10 [28] = test: cells; settings: Mus musculus, B16-F10, 48 h

| Structure (SMILES) | Activity (B16-F10 [1]) [%] | IC50 (Jurkat) [nM] | Activity (B16-F10 [3]) [%] | viability at 0.1 µM (B16-F10 [4]) [%] | IC50 (A549) [nM] | Activity [7] | IC50 (B16-F10 [8]) [nM] | Activity (B16-F10 [9]) [%] | IC50 [10] [nM] | IC50 [11] [nM] | IC50 (HCT-116) [nM] | Activity [14] | inhibition in vivo at 10 mg/kg (B16-F10 [15]) [%] | Activity (B16-F10 [17]) [%] | Activity [18] | further results |
| --- | --- | --- | --- | --- | --- | --- | --- | --- | --- | --- | --- | --- | --- | --- | --- | --- |
| COc1cc(C(=O)c2csc(-c3ccccc3)n2)cc(OC)c1OC | 0.49 | 30 | 29.1 | 60.7 | 190 | Toxic | 980 | 0.75 | 1940 | 1690 | 70 | Non-Toxic | 25 | 76.58 | Non-Toxic | Activity [2]: Non-Toxic; IC50 (Tubulin): 7900 nM; Activity (B16-F10 [5]): 16.24%; Activity [6]: 16.3%; Activity [12]: Non-Toxic; IC50 (B16-F10 [13]): 1150 nM; Activity (B16-F10 [16]): 16.2%; inhibition in vivo at 10 mg/kg (B16-F10 [19]): 53%; Activity (B16-F10 [20]): Active; inhibition (Tubulin (Sus scrofa)): 78% |
| Nc1ccccc1NC(=O)c1ccc(CNC(=O)OCc2cccnc2)cc1 [ENTINOSTAT] | 22.4 | 690 | 16.3 | 59.9 | 1710 | Toxic | 2260 | 1.37 | 12900 | 5560 | 1720 | Non-Toxic | 47 | 42.17 | Non-Toxic | Activity [21]: 27.9%; Activity [22]: 16.3%; Activity [23]: Non-Toxic; Activity [24]: Non-Toxic; Activity (B16-F10 [25]): Dde; Activity (B16-F10 [26]): Active; inhibition in vivo at 10 mg/kg (B16-F10 [27]): 53%; IC50 (B16-F10 [28]): 1150 nM |
